Measurements as given in ChEMBL document CHEMBL3286175, “Cytotoxic alkylated hydroquinone, phenol, and cyclohexenone derivatives from Aspergillus violaceofuscus Gasperini” (2014).

Key:
Format in all cases: functional
HeLa = experiment: Cytotoxicity against human HeLa cells assessed as cell viability after 24 hrs by WST-1 assay; conditions: read-out: LD50 (the source's name)
Method in brief: (§1)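 Cells from ATCC grown in McCoy's 5A with 10% FBS, penicillin (100 units/mL) and streptomycin (100 μg/mL) at 37 °C, 5% CO2. Seeded at 1 × 10^4 cells per well with a range of compound concentrations for 24 h. Viability read by WST-1. LD50 values reported as mean ± SD (n = 5).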

MCF7 = experiment: Cytotoxicity against human MCF7 cells assessed as cell viability after 24 hrs by WST-1 assay; conditions: MCF7, 24 h, read-out: LD50 (the source's name); method in brief: as §1
Jurkat = experiment: Cytotoxicity against human Jurkat cells assessed as cell viability after 24 hrs by WST-1 assay; conditions: read-out: LD50 (the source's name); method in brief: as §1
MOLT-4 = experiment: Cytotoxicity against human MOLT4 cells assessed as cell viability after 24 hrs by WST-1 assay; conditions: MOLT-4, 24 h, read-out: LD50 (the source's name); method in brief: as §1
HCT-116 = experiment: Cytotoxicity against human HCT116 cells assessed as cell viability after 24 hrs by WST-1 assay; conditions: HCT-116, 24 h, read-out: LD50 (the source's name); method in brief: as §1
RAW264.7 = experiment: Cytotoxicity against mouse RAW264.7 cells assessed as cell viability after 24 hrs by WST-1 assay; conditions: RAW264.7, 24 h, read-out: LD50 (the source's name); method in brief: as §1

Compound	CC50 (HeLa) [µM]	CC50 (MCF7) [µM]	CC50 (Jurkat) [µM]	CC50 (MOLT-4) [µM]	CC50 (HCT-116) [µM]	CC50 (RAW264.7) [µM]
CCCCC/C=C/c1c(O)ccc(O)c1CO	24.6	14.8	3.1	3	5.8	5.6
CCCCCCC(O)c1c(O)ccc(O)c1CO (stereo not drawn)	> 100	> 100	> 100	> 100	69.7	55.4
CCCCCCCc1c(O)ccc(O)c1CO	77.6	93	8.2	5.9	61.8	20.1
CCCCCCC(O)c1cccc(O)c1CO (stereo not drawn)	64.2	> 100	8.3	6.2	66	26.2
CCCCC/C=C/C1=C(CO)C(=O)C[C@H](O)[C@@H]1O	> 100	> 100	> 100	> 100	> 100	> 100
CCCCC/C=C/C1=C(CO)C(=O)[C@H]2O[C@H]2[C@@H]1O	77.8	75	20	11.2	6.4	6.5
CCCCC/C=C/C1=C(CO)[C@H](O)[C@H]2O[C@H]2[C@@H]1O	> 100	> 100	> 100	> 100	> 100	> 100
Nc1ccn([C@@H]2O[C@H](CO)[C@@H](O)C2(F)F)c(=O)n1 [GEMCITABINE]	0.023	0.004	0.012	0.008	0.005	0.005
